TPT1 inhibitor: Candida albicans TPT1 enzyme inhibitors, primary screen, biochemical, fluorescence polarization; tRNA 2'-phosphotransferase TPT1 (Candida albicans SC5314); recombinant caTPT1, FP RNA substrate dephosphorylation; inhibition, % at 5 µM; 300,000 compounds, 0.81% hits;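 active means inhibition above the mean of all tested compounds plus 3 SD, set per screening campaign, cut at about 24% in these data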;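 further: plate controls were DMSO alone for no effect and ferristatin control at 100 nM for full effect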
Rpn11 block: Rpn11 (PSMD14) deubiquitinase inhibitors, primary screen, biochemical, fluorescence polarization, uHTS; calls only at 20 µM; 26S proteasome non-ATPase regulatory subunit 14 (Homo sapiens), O00487; 360,000 compounds, 0.59% hits; human 26S proteasome, Ub4-pepOG fluorescence polarization; 20S core pre-blocked with epoxomicin; AID 588493, 2011;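 active means inhibition at 20 µM, scaled to each plate's controls, above about 33%, limit read from the data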
Target sequence (O00487 whole entry, looked up): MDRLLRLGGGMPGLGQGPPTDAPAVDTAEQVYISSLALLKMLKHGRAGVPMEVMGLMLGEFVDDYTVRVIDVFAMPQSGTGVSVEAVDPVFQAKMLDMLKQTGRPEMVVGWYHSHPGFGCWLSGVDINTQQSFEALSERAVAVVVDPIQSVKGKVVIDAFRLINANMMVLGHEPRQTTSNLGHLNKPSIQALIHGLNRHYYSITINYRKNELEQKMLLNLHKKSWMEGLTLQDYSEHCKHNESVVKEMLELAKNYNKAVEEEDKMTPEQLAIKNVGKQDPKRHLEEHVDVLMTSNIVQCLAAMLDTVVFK
PKA-R1A activ: activators of PKA-R1A holoenzyme, primary screen, biochemical, fluorescence polarization, Cy5-IP20, bovine R1A, mouse PKAc. PKA-R1A dissociation; scaled: DMSO 0%, 113 µM cGMP 100%. activation, % at 11.4 µM. 340,000 compounds, 0.083% hits;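 active means percent activation above the mean of all tested compounds plus 3 SD, cut at about 19% in these data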;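 further: higher means more PKAc released from R1A so a rise in polarization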
PKA-R2B activ: activators of PKA-R2B holoenzyme, primary screen, biochemical, fluorescence polarization, Cy5-IP20, human; cAMP-dependent protein kinase catalytic subunit beta (Homo sapiens) + cAMP-dependent …; activation, % at 11.4 µM; 340,000 compounds, 0.079% hits; PKA-R2B holoenzyme dissociation; R2B truncated from residue 108, S112A mutant; 0% DMSO only, 100% 113 µM cGMP;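 active means activation above a cutoff set at the mean over all compounds plus 3 SD, cut at about 18% in these data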;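 further: higher means more holoenzyme dissociation and a rise in polarization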
CSN inh: inhibitors of CSN-mediated cullin deneddylation, primary screen, biochemical, fluorescence polarization, uHTS. COP9 signalosome complex subunit 5 (Homo sapiens), Q92905. Purified CSN, SCF-Nedd8-OG deneddylation. inhibition, % at 12.5 µM. 360,000 compounds, 0.38% hits;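 active means pattern-corrected inhibition above about 35%, with an unprinted fluorescence ratio check between 0.5 and 1.5, limit read from the data, passing the limit was not always enough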;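 further: 0% = enzyme with substrate and 100% = substrate without enzyme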
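Assay system: purified human Csn5 enzyme expressed in HEK293T cells; measure: % inhibition; also added: SCFSkp2-Nedd8OG substrate at 10 nM final; technique: fluorescence polarization; times: reaction 90 min, room temperature; medium: Tris buffer pH 7.5, NaCl, DTT, Tween-20, trehalose, ovalbumin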
HNF4A DNA FP: change in binding of human HNF4A to DNA, primary screen, biochemical, fluorescence polarization, FITC-DNA; 1 h; activity change, % at 10 µM; 360,000 compounds, 0.3% hits; in the data active means activity change above about 30%, passing the limit was not always enough
TPT1 inh confirm: Candida albicans TPT1 inhibitors, confirmation, biochemical, fluorescence polarization, triplicate | shares compounds with TPT1 inhibitor | recombinant caTPT1, RNase T1 coupled | inhibition, % at 5 µM | 2,400 compounds, 74% hits;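 active means inhibition above the primary screen limit, the mean inhibition of all tested compounds plus 3 SD, cut at about 25% in these data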
RNase T1 counter: RNase T1 inhibitors, counter-screen for TPT1 inhibitor project, biochemical, fluorescence polarization. shares compounds with TPT1 inhibitor. RNase T1 cleavage, 1536-well. inhibition, % at 5 µM. 2,400 compounds, 83% hits. AID 2153, 2009;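 active means inhibition above the solvent-only control well mean plus 3 SD, limit set per screening run, cut at about 23% in these data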;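 further: plate controls were DMSO wells with enzyme for no effect and wells without RNase T1 for full effect; inhibitors block cleavage so intact labeled substrate keeps polarization high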
Target sequence (P00651 whole entry, looked up): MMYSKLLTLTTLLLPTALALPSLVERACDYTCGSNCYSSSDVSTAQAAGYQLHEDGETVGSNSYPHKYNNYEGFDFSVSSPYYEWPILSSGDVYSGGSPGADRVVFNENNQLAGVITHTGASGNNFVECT
Numbers without * were called inactive; i = inactive; · = not tested or not shown. In the library only some 1.6% were active in any assay of this set; here they are far more common.

SMILES	TPT1 inhibitor	Rpn11 block	PKA-R1A activ	PKA-R2B activ	CSN inh	HNF4A DNA FP	TPT1 inh confirm	RNase T1 counter
COC(=O)c1c(-c2ccccc2Cl)noc1/C=C/N(C)C	131*	i	1	-2	-1	1	28*	35*
Cc1[nH]c2ccccc2c1C(=O)C(=O)N1CCN(C(=O)c2ccco2)CC1	-1	i	5	1	-1	-1	·	·
CC(=O)NC1=NC(=O)/C(=C/c2cc(C)n(-c3ccc(NC(C)=O)cc3)c2C)S1	68*	·	-2	-3	30	82*	102*	109*
COC(=O)CC/C(O)=C1\C(=O)CC(C)(C)CC1=NCc1nc2ccccc2[nH]1	34*	i	-6	1	-4	1	13	18
Cc1c(Cc2ccccc2)sc(/N=C/c2c(O)ccc3ccccc23)c1C(N)=O	94*	·	-6	-11	87	38*	48*	57*
Cc1cccc(N=C2NC(=O)/C(=C/c3cccn3C)S2)c1	31*	i	-2	3	3	4	37*	46*
COc1cc(NC(=O)N2CCc3nc(NCc4cccc(Oc5ccccc5)c4)ncc3C2)cc(OC)c1OC	·	i	·	·	0	2	·	·
Cc1ccc(-n2c(C)cc(/C=N/Nc3ccc([N+](=O)[O-])cn3)c2C)cc1	34*	i	-3	-2	7	3	35*	47*
CC(C)=C(NC(=O)c1ccccc1)C(=O)Nc1cccc(C)c1	0	i	2	0	-2	0	·	·
CC(C)N1CCc2c(sc(N)c2C#N)C1	30*	i	-11	6	9	19	42*	48*
O=C(N/N=C/c1cc(Cl)cc(Cl)c1O)c1ccncc1	40*	·	-17	1	29	4	37*	49*
Cc1ccccc1NC(=O)Cn1c(=O)sc2ccccc21	3	i	-15	-3	-4	-3	·	·
N#Cc1ccccc1NC(=O)C1CC(=O)N(c2ccc3c4c(cccc24)CC3)C1 (stereo unspecified)	-1	i	-9	2	3	1	·	·
Cc1nc2ccccc2c(=O)n1/N=C/c1c(O)ccc2ccccc12	39*	i	-8	-8	-18	7	5	8
COc1ccc(CCNC(=O)c2ccc3c(c2)NC(=O)C(CSCc2cc(C)ccc2C)N3)cc1OC (stereo unspecified)	129*	·	·	·	·	·	124*	122*
CCn1c(CCNC(=O)c2ccc(Cl)c(Cl)c2)nnc1SCCOc1ccc(OC)cc1	25*	i	-8	12	0	-3	4	7
COc1cc(/C=c2/sc3nc(-c4ccccc4)c(-c4ccccc4)n3c2=O)cc(OC)c1OC	-2	i	-8	-3	5	-4	·	·
N#C/C(=C\c1ccc(N2CCOCC2)o1)C(=O)NCC1CCCO1 (stereo unspecified)	161*	·	-1	-7	94	164	168*	164*
O=C(C(=O)N1CCCCCC1)c1c[nH]c2ccccc12	·	i	-9	-11	-4	-1	·	·
CC(=O)Nc1cccc(-c2nc3ccccc3n2C(C(=O)NC(C)(C)C)C2CC2)c1 (stereo unspecified)	·	·	·	·	0	1	·	·
CSc1nc2ccc(NS(=O)(=O)c3ccc(Br)s3)cc2s1	2	i	-6	-8	0	-2	·	·
Oc1ccc2ccccc2c1-c1sc(Nc2ccccc2)n[n+]1-c1ccc(F)cc1	29*	i	-3	-8	-72	-68	-12	3
O=C(O)c1ccc(/C=C/c2nc3ccccc3c(=O)[nH]2)cc1	-4	i	-10	1	0	-2	·	·
CN(C)c1ccc(/C=C/C(=O)c2c(O)c3ccccc3oc2=O)cc1	55*	·	-1	-3	95	21	70*	80*
O=C(Cn1ncc2c3ccccc3n(Cc3cccc(Cl)c3)c2c1=O)NCc1ccccn1	69*	·	-10	-2	11	26	84*	90*
SMILES	TPT1 inhibitor	Rpn11 block	PKA-R1A activ	PKA-R2B activ	CSN inh	HNF4A DNA FP	TPT1 inh confirm	RNase T1 counter
N#CC(C#N)=C/C=C(\Nc1ccc(Cl)cc1)c1ccc(Cl)cc1	70*	i	-7	-2	108	1	13	19
O=C(Nc1ccc(Cl)c([N+](=O)[O-])c1)c1cnccn1	1	i	0	8	6	0	·	·
COC(=O)c1ccc(-n2cc(-c3ccc(OC)cc3)[nH]c2=S)cc1	38*	i	-2	-3	5	30	31*	40*
N#C/C(=C/c1ccc(Sc2nc3ccccc3[nH]2)o1)c1ccccc1F	-1	i	-4	2	-2	1	·	·
N#Cc1cc2c(nc1SCC(=O)Nc1sc3c(c1C#N)CCC3)CCC2	3	i	-7	7	4	0	·	·
Cn1cccc1/C=C1\SC(=S)N(NC(=O)c2ccccc2Cl)C1=O	87*	·	-3	-6	44*	69*	88*	106*
Cc1cc(/C=N/Nc2ccc([N+](=O)[O-])cn2)c(C)n1-c1ccccc1	31*	i	-14	-9	1	7	35*	47*
CCN(CC)CCN(C(=O)c1ccc(Br)s1)c1nc2cc3c(cc2s1)OCCO3	-6	i	5	-4	-1	5	·	·
O=c1c[n+]([O-])c2ccccc2n1OCc1ccccn1	26*	i	-4	-8	7	-6	9	13
COc1cccc(CNC(=O)[C@@H]2CCCN2C(=O)[C@@H]2CCCN2C(=O)c2ccc(Cl)cc2)c1	·	·	·	·	-5	-3	·	·
CCN(CC)c1ccc(/C=C2\SC(=O)N(C(C)C)C2=O)o1	178*	·	·	·	0	81	172*	157*
CN(C)CCN1C(=O)C(O)=C(C(=O)c2cc3ccccc3o2)C1c1ccc(N(C)C)cc1 (stereo unspecified)	32*	i	2	0	3	0	21	35*
CC(=O)N1CCC(C(=O)N2CCN(S(=O)(=O)c3ccc(Cl)s3)CC2)CC1	-3	i	-11	-8	3	2	·	·
